{"source": "ChEMBL document CHEMBL1949555", "about": "“Piperazine-2,3-dicarboxylic acid derivatives as dual antagonists of NMDA and GluK1-containing kainate receptors” (J Med Chem, 2012)", "key": {"[1]": {"biological_target": "Glutamate NMDA receptor; Grin1/Grin2c (Rattus norvegicus, UniProt P35439+Q00961)", "test": "Antagonist activity rat recombinant GluN1/GluN2C receptor expressed in Xenopus laevis oocytes assessed as inhibition of glutamate-induced response by two-electrode voltage-clamp electrophysiology assay", "assay_type": "functional, cell-based, Oocyte", "conditions": "read-out: Ki(app)", "summary_of_the_method": "(§1)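 Two-electrode voltage clamp of oocytes expressing rat GluN1a with the given GluN2 subunit, held at −60 mV in buffer of 116 mM NaCl, 2 mM KCl, 0.3 mM BaCl2, 5 mM HEPES, pH 7.4. Response is the steady plateau to bath-applied 10 μM L-glutamate plus 10 μM glycine. IC50 converted to apparent Ki via Ki = IC50/(1 + [agonist]/EC50). Means ± s.e.m.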"}, "[2]": {"biological_target": "Glutamate receptor ionotropic, kainate 3 (Rattus norvegicus) (UniProt P42264)", "sequence (P42264 whole entry)": "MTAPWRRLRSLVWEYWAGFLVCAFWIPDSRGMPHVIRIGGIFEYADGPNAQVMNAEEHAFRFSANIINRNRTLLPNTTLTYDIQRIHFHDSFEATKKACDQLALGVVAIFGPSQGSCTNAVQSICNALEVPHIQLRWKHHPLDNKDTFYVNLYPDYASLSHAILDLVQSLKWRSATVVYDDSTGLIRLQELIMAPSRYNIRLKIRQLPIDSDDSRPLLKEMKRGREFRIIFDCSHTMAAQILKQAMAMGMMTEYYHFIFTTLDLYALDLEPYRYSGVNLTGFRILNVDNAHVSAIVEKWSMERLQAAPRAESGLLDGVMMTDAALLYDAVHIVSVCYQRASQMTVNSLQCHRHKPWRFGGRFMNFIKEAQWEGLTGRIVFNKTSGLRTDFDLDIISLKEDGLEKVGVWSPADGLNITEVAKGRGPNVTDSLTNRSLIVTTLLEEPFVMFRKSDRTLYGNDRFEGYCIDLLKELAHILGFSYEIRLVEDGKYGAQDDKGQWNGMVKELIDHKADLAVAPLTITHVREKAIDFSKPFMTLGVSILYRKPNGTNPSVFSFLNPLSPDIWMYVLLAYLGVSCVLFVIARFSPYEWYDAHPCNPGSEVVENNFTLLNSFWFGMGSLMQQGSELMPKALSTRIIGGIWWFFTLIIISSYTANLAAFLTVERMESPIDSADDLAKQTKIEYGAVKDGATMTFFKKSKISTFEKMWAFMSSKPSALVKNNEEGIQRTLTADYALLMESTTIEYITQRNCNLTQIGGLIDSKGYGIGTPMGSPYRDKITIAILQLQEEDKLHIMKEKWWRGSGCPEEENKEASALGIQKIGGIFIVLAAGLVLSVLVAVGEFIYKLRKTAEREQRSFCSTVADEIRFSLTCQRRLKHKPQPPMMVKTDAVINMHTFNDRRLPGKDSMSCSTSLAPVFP", "test": "Displacement of [3H]-Kainate from wild type rat GluK3 receptor transfected in human HEK293 cells at 100 uM by immunoblot analysis", "assay_type": "cell-based"}, "HEK293 [3]": {"test_system": "HEK293", "test": "Displacement of [3H]-Kainate from […] rat GluK3 A660S mutant transfected in human HEK293 cells at 300 uM by immunoblot analysis", "assay_type": "cell-based"}, "[4]": {"biological_target": "Glutamate NMDA receptor; Grin1/Grin2b (Rattus norvegicus, UniProt P35439+Q00960)", "sequence (Q00960 whole entry, other chains not shown)": "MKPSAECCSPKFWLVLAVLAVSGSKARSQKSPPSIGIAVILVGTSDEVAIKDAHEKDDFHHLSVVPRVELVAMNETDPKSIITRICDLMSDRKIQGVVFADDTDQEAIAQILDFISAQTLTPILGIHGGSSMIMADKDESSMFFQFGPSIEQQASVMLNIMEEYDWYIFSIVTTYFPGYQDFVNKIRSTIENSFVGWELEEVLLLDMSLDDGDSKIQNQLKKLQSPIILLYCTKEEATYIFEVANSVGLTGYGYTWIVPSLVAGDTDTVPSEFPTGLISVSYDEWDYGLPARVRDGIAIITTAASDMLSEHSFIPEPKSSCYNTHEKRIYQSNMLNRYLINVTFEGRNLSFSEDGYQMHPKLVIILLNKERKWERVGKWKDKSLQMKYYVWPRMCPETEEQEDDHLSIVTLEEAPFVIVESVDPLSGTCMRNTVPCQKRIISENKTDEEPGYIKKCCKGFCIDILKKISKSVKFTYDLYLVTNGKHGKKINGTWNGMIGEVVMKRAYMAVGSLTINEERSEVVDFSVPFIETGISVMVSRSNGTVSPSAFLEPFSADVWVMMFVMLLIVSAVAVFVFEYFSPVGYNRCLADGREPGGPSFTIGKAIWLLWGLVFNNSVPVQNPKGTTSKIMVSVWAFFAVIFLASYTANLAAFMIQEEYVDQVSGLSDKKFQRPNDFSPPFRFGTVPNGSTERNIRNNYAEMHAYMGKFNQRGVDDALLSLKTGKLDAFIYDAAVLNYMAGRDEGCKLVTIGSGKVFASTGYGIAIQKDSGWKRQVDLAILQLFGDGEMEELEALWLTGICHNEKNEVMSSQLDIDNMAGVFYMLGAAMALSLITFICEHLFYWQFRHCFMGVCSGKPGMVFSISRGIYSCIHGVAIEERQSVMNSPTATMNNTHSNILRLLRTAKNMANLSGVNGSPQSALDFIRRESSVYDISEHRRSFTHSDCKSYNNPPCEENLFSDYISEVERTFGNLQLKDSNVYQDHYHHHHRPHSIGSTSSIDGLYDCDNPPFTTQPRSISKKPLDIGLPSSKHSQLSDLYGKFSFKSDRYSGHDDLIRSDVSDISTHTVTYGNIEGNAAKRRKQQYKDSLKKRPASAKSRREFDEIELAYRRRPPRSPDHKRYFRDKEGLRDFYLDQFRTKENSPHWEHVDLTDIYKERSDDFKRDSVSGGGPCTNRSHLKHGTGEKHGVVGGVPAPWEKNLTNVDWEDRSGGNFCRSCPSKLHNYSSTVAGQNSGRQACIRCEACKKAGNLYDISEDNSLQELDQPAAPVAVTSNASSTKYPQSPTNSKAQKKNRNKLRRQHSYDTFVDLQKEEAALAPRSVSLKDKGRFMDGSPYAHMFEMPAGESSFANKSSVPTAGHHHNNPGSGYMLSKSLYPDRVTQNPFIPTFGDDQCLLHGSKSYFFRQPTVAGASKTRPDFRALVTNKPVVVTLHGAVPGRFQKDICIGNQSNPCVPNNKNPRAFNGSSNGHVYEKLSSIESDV", "test": "Antagonist activity rat recombinant GluN1/GluN2B receptor expressed in Xenopus laevis oocytes assessed as inhibition of glutamate-induced response by two-electrode voltage-clamp electrophysiology assay", "assay_type": "functional, cell-based, Oocyte", "conditions": "read-out: Ki(app)", "summary_of_the_method": "as §1"}, "[5]": {"biological_target": "Glutamate receptor ionotropic, kainate 2 (Homo sapiens, UniProt Q13002)", "sequence (Q13002 whole entry)": "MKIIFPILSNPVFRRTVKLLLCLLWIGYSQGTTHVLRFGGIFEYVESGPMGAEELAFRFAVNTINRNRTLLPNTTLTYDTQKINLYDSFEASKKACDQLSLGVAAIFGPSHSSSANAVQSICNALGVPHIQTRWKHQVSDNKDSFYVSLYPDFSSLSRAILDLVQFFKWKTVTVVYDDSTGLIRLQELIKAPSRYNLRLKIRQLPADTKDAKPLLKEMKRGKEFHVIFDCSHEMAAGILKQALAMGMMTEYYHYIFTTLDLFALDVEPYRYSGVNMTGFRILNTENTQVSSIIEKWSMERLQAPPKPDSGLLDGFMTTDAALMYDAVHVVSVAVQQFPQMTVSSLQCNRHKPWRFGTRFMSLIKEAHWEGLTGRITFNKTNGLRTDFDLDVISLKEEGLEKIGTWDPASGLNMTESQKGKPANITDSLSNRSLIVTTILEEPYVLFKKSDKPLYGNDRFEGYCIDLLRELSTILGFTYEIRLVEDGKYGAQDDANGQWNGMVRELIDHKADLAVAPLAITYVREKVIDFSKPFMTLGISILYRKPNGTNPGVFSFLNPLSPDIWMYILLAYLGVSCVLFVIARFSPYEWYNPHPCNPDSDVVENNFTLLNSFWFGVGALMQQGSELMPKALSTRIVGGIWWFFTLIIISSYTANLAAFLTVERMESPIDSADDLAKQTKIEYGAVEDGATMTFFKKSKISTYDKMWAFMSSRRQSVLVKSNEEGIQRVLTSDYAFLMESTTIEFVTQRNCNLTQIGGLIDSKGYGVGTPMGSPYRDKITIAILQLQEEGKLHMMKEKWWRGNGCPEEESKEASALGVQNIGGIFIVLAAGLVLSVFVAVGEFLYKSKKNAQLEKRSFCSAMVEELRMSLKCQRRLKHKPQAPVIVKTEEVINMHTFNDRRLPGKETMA", "test": "Antagonist activity at human recombinant GluK2 receptor expressed in human HEK293 cells assessed as inhibition of glutamate-stimulated calcium influx by fluorescence assay", "assay_type": "functional, cell-based", "summary_of_the_method": "(§2)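 HEK293 lines stably expressing homomeric human GluK1(Q) or GluK2(Q), passaged no more than 20 times. Ca2+ influx is read as fluorescence, with concanavalin A present. Test compound is added in a first run, then L-glutamate plus antagonist in a second run (final glutamate 30 μM for GluK1, 10 μM for GluK2). IC50 values are converted to KB. Means ± s.e.m.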"}, "[6]": {"biological_target": "Glutamate receptor ionotropic, kainate 3 (Homo sapiens, UniProt Q13003)", "test": "Antagonist activity at human recombinant GluK3 receptor expressed in human HEK293 cells assessed as inhibition of glutamate-stimulated calcium influx by fluorescence assay", "assay_type": "functional, cell-based"}, "Rattus norvegicus [7]": {"species": "Rattus norvegicus", "test": "Selectivity ratio of IC50 for rat GluK3 receptor to IC50 for rat GluK1 receptor", "summary_of_the_method": "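IC50 ratio from whole-cell patch clamp on HEK293 cells stably expressing homomeric GluK1 or GluK3, voltage clamped at −70 mV, 20°C. Glutamate is applied fast through a theta tube. Antagonist is applied about 2 min or until the response is stable, at five concentrations per cell, giving a dose-response curve for each cell.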"}, "HEK293 [8]": {"test_system": "HEK293", "test": "Displacement of [3H]-Kainate from […] rat GluK3 A660S mutant transfected in human HEK293 cells at 1 mM by immunoblot analysis", "assay_type": "cell-based"}, "[9]": {"biological_target": "Ionotropic glutamate receptor NMDA 1/2D (Rattus norvegicus, UniProt P35439+Q62645)", "test": "Antagonist activity rat recombinant GluN1/GluN2D receptor expressed in Xenopus laevis oocytes assessed as inhibition of glutamate-induced response by two-electrode voltage-clamp electrophysiology assay", "assay_type": "functional, cell-based, Oocyte", "conditions": "read-out: Ki(app)"}, "HEK293 [10]": {"test_system": "HEK293", "test": "Displacement of [3H]-Kainate from rat GluK3 A660S mutant transfected in human HEK293 cells at 100 uM by immunoblot analysis", "assay_type": "cell-based"}, "[11]": {"biological_target": "Glutamate NMDA receptor; Grin1/Grin2a (Rattus norvegicus, UniProt P35439+Q00959)", "test": "Antagonist activity at rat recombinant GluN1/GluN2A receptor expressed in Xenopus laevis oocytes assessed as inhibition of glutamate-induced response by two-electrode voltage-clamp electrophysiology assay", "assay_type": "functional, cell-based, Oocyte", "conditions": "read-out: Ki(app)"}, "[12]": {"biological_target": "Glutamate receptor ionotropic, kainate 1 (Homo sapiens, UniProt P39086)", "sequence (P39086 whole entry)": "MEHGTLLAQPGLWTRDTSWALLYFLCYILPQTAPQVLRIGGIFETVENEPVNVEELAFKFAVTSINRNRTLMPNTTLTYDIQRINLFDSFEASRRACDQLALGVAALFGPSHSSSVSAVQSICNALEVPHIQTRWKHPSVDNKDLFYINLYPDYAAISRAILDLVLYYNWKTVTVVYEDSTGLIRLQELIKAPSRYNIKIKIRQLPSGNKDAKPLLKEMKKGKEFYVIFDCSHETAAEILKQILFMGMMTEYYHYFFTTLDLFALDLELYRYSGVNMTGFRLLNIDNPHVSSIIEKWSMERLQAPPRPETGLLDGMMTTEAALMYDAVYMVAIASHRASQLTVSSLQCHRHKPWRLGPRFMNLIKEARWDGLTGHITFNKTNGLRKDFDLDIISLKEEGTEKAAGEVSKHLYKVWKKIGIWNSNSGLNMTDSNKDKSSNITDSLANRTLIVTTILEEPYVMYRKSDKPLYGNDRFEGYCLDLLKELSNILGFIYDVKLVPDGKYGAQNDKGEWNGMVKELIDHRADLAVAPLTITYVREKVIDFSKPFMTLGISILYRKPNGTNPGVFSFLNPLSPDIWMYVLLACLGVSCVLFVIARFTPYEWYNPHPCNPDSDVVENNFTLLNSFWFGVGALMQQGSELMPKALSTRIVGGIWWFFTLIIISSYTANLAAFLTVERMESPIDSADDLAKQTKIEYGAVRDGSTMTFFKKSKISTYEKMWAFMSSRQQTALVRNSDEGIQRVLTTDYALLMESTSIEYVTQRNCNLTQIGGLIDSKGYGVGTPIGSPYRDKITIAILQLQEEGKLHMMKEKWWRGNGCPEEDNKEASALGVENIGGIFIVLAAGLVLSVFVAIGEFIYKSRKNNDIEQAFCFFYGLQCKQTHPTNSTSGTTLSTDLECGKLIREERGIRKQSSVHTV", "test": "Antagonist activity at human recombinant GluK1 receptor expressed in human HEK293 cells assessed as inhibition of glutamate-stimulated calcium influx by fluorescence assay", "assay_type": "functional, cell-based", "summary_of_the_method": "as §2"}, "[13]": {"biological_target": "Glutamate receptor ionotropic, kainate 3 (Rattus norvegicus) (UniProt P42264)", "test": "Displacement of [3H]-Kainate from wild type rat GluK3 receptor transfected in human HEK293 cells at 1 mM by immunoblot analysis", "assay_type": "cell-based"}, "[14]": {"biological_target": "Glutamate receptor ionotropic, kainate 3 (Rattus norvegicus) (UniProt P42264)", "test": "Displacement of [3H]-Kainate from wild type rat GluK3 receptor transfected in human HEK293 cells at 300 uM by immunoblot analysis", "assay_type": "cell-based"}, "Rattus norvegicus [15]": {"test_system": "Rattus norvegicus", "test": "Antinociceptive activity in Wistar rat nerve injury model assessed as reversal of drop in mechanical withdrawal threshold at 30 mg/kg, ip administered before 1 hr on day 7 of injury relative to control", "assay_type": "functional, organism-based", "design": "dose 30 mg/kg", "summary_of_the_method": "(§3)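 Male Wistar rats (~250 g) with partial saphenous nerve ligation injury, tested on day 7 after injury and also before injury. Drug at 30 mg/kg or vehicle is given i.p. (n=5/group), with testing starting 15 min later. Mechanical threshold is taken from von Frey stimulus:response curves on both hindpaws (5 applications per hair). Thermal latency to radiant heat is the mean of 3 trials per hindpaw. Analysis by two-way ANOVA.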"}, "Rattus norvegicus [16]": {"test_system": "Rattus norvegicus", "test": "Antinociceptive activity in Wistar rat at 30 mg/kg, ip", "assay_type": "functional, organism-based", "design": "dose 30 mg/kg", "summary_of_the_method": "as §3"}, "Rattus norvegicus [17]": {"species": "Rattus norvegicus", "test": "Antagonist activity at AMPA receptor in CA3 region of rat hippocampus assessed as change in AMPA-mediated field excitatory postsynaptic potential at 100 uM", "assay_type": "functional, tissue-based", "summary_of_the_method": "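Field EPSPs recorded from transverse rat hippocampal slices (400 μm), CA3 mossy fiber synapses. Compound 100 μM perfused 30 min. fEPSPs averaged every 2 min; slope between 20 and 80% of maximum measured and expressed as % of control slope. Mean ± s.e.m., n=4.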"}, "Rattus norvegicus [18]": {"test_system": "Rattus norvegicus", "test": "Antinociceptive activity in Wistar rat nerve injury model assessed as increased thermal withdrawal latency at 30 mg/kg, ip", "assay_type": "functional, organism-based", "design": "dose 30 mg/kg", "summary_of_the_method": "as §3"}}, "note": "pIC50, pKi: −log10 of the molar value. Active and inactive are the calls of the source.", "data": [{"smiles": "O=C(O)[C@H]1NCCN(C(=O)c2ccc3cc(I)c4ccccc4c3c2)[C@H]1C(=O)O", "note": "(relative stereo)", "values": [{"measurement": "pKi", "setting": "[1]", "value": 5.72}, {"measurement": "inhibition", "setting": "[2]", "value": "Active"}, {"measurement": "inhibition", "setting": "HEK293 [3]", "value": "Active"}, {"measurement": "pKi", "setting": "[4]", "value": 5.42}, {"measurement": "pIC50", "setting": "[5]", "value": "< 4.00"}, {"measurement": "Kb", "setting": "[5]", "value": "> 100", "unit": "µM"}, {"measurement": "pIC50", "setting": "[6]", "value": 4.09}, {"measurement": "Ratio IC50", "setting": "Rattus norvegicus [7]", "value": "> 100"}, {"measurement": "inhibition", "setting": "HEK293 [8]", "value": "Active"}, {"measurement": "pKi", "setting": "[9]", "value": 6.00}, {"measurement": "inhibition", "setting": "HEK293 [10]", "value": "Active"}, {"measurement": "pKi", "setting": "[11]", "value": 5.13}, {"measurement": "pIC50", "setting": "[12]", "value": 6.19}, {"measurement": "Kb", "setting": "[12]", "value": 4.8, "unit": "µM"}, {"measurement": "inhibition", "setting": "[13]", "value": "Active"}, {"measurement": "inhibition", "setting": "[14]", "value": "Active"}, {"measurement": "Activity", "setting": "Rattus norvegicus [15]", "value": "Active"}, {"measurement": "Activity", "setting": "Rattus norvegicus [16]", "value": "Active"}, {"measurement": "Activity", "setting": "Rattus norvegicus [17]", "value": "inactive"}, {"measurement": "Activity", "setting": "Rattus norvegicus [18]", "value": "Active"}]}]}
